# Laboratory results reported in ChEMBL document CHEMBL1649422, “Synthesis and molecular modeling of novel tetrahydro-β-carboline derivatives with phosphodiesterase 5 inhibitory and anticancer properties” (J Med Chem, 2011).
# How the values were obtained:
# MDA-MB-231 [1] = assay: Growth inhibition of human MDA-MB-231 cells at 10 uM after 72 hrs by luminescence assay; assay type: functional; conditions: MDA-MB-231, 72 h
# MDA-MB-231 [2] = assay: Growth inhibition of human MDA-MB-231 cells after 72 hrs by luminescence assay; assay type: functional, cell-based; conditions: MDA-MB-231, 72 h
# Outline: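 MDA-MB-231 cells grown in RPMI 1640 with 5% FBS, 2 mM glutamine and antibiotics at 37 °C, 5% CO2. Cells were harvested at 70–90% confluence, used only if viability >95%, and seeded at 5000 cells/well. Dosing followed 18–24 h later, with final DMSO 0.1%. Viability was read after 72 h by CellTiter-Glo luminescence. IC50 came from eight concentrations in quadruplicate, fitted to a four-parameter logistic.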
# [3] = target: T1, cGMP-specific 3',5'-cyclic phosphodiesterase (Homo sapiens, UniProt O76074); assay: Inhibition of human recombinant PDE5 at 10 uM after 30 mins by fluorescence polarization assay
# [4] = target: T1, cGMP-specific 3',5'-cyclic phosphodiesterase; assay: Inhibition of human recombinant PDE5 after 30 mins by fluorescence polarization assay
# Outline: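 Recombinant human PDE5A at 12.5 units/mL was preincubated 30 min with compound or vehicle. Then 50 nM TAMRA-cGMP was added and the mix incubated 1.5 h at 30 °C. IMAP binding reagent was added for 30 min at 30 °C and fluorescence polarization read. IC50 came from a 10-concentration series in quadruplicate, fitted to a four-parameter logistic.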
# [5] = target: T1, cGMP-specific 3',5'-cyclic phosphodiesterase; assay: Inhibition of human recombinant PDE5A-mediated hydrolysis of cGMP after 30 mins by fluorescence polarization assay
# [6] = target: T2, cGMP-inhibited 3',5'-cyclic phosphodiesterase 3B (Homo sapiens, UniProt Q13370); assay: Inhibition of human recombinant PDE3B-mediated hydrolysis of cAMP after 30 mins by fluorescence polarization assay
# T2 sequence (Q13370 whole entry): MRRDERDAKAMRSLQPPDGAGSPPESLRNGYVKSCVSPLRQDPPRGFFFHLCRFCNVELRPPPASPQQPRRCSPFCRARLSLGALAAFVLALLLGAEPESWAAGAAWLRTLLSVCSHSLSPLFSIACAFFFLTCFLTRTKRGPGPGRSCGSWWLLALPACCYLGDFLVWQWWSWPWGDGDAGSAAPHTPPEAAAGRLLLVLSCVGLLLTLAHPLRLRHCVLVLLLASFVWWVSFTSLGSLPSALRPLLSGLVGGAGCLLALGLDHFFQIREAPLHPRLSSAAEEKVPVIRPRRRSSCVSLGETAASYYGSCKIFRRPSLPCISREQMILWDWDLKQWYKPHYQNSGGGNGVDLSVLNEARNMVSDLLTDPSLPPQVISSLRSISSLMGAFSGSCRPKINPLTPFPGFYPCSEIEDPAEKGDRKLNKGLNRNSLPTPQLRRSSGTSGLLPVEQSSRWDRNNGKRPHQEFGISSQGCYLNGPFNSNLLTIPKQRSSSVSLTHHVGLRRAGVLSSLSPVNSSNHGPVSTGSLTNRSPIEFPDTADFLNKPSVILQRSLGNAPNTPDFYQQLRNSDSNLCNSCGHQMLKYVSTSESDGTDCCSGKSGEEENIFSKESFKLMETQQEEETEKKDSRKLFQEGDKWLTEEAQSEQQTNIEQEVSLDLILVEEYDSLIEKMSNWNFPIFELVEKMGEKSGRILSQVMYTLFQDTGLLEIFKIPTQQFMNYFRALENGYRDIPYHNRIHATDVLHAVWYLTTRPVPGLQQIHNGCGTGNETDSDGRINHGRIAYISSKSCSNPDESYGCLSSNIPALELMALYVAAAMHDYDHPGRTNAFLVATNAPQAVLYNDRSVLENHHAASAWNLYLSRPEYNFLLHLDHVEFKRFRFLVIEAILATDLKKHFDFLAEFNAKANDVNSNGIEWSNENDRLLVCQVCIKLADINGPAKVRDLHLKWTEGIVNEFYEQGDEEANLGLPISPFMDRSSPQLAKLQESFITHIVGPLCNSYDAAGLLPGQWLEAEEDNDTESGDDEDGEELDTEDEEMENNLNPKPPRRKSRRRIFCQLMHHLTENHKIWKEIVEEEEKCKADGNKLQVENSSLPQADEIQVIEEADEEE
# Outline: (§1)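 Recombinant human enzyme levels were PDE3B 10 units/mL, PDE4B 400 units/mL and PDE11A 50 units/mL. Enzyme was preincubated with compound or vehicle for 30 min. Substrate was then added: 50 nM TAMRA-cGMP and/or 50 nM fluorescein-cAMP. Reactions ran 1.5 h at 30 °C, followed by IMAP binding reagent for 30 min at 30 °C. Fluorescence polarization was read. IC50 came from a 10-concentration series in quadruplicate, fitted to a four-parameter logistic.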
# [7] = target: T2, cGMP-inhibited 3',5'-cyclic phosphodiesterase 3B; assay: Inhibition of human recombinant PDE3B-mediated hydrolysis of cGMP after 30 mins by fluorescence polarization assay; outline: as §1
# [8] = target: 3',5'-cyclic-AMP phosphodiesterase 4B (Homo sapiens, UniProt Q07343); assay: Inhibition of human recombinant PDE4B-mediated hydrolysis of cAMP after 30 mins by fluorescence polarization assay
# 3',5'-cyclic-AMP phosphodiesterase 4B, sequence (Q07343 whole entry): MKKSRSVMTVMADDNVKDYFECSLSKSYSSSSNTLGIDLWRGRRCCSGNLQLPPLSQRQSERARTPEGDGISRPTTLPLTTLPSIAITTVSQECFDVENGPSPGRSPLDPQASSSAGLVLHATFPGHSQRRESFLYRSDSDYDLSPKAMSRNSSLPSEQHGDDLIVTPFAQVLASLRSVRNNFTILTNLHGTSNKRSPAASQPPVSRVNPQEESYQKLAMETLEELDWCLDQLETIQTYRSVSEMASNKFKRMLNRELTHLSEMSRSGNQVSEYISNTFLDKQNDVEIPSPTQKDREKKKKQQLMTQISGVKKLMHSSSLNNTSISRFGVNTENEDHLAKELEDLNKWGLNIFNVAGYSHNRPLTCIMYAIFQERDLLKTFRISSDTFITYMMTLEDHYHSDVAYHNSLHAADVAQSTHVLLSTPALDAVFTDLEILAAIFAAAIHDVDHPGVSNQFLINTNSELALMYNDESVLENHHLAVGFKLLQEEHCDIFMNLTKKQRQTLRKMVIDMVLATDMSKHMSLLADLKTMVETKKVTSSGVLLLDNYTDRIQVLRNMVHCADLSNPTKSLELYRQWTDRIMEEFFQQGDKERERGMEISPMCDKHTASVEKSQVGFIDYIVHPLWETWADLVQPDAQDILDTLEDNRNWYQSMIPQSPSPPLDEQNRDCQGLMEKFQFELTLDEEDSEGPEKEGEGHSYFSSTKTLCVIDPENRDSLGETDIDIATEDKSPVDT
# Outline: as §1, with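 “fluorescein-cAMP.” for “fluorescein-cAMP. Reactions ran 1.5 h at 30 °C, followed by IMAP binding reagent for 30 min at 30 °C.”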
# [9] = target: T3, Dual 3',5'-cyclic-AMP and -GMP phosphodiesterase 11A (Homo sapiens, UniProt Q9HCR9); assay: Inhibition of human recombinant PDE11A-mediated hydrolysis of cAMP after 30 mins by fluorescence polarization assay
# T3 sequence (Q9HCR9 whole entry): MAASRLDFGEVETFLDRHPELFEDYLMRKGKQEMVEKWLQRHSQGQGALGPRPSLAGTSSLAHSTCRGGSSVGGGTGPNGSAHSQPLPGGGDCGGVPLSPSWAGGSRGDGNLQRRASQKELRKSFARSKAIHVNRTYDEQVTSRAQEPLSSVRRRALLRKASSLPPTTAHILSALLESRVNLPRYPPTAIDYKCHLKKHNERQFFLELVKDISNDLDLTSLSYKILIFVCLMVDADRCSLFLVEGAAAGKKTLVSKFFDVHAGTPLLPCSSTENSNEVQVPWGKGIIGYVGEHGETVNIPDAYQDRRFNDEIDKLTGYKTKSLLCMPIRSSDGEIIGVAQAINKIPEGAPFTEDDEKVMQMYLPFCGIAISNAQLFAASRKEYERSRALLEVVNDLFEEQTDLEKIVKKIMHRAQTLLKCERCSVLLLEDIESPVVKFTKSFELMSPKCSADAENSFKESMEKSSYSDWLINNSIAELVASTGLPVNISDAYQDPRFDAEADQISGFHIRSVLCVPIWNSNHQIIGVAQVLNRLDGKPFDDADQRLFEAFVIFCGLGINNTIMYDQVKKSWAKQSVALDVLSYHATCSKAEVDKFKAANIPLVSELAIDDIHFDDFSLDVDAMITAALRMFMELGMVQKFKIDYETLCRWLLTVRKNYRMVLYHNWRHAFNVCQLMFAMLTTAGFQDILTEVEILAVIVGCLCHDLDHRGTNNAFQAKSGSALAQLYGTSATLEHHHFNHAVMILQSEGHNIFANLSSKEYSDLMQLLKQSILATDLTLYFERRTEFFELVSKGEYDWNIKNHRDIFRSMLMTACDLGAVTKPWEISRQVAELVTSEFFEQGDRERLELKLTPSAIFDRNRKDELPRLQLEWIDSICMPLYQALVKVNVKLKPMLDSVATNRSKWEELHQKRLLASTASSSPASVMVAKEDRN
# Outline: as §1, with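 “fluorescein-cAMP.” for “fluorescein-cAMP. Reactions ran 1.5 h at 30 °C, followed by IMAP binding reagent for 30 min at 30 °C.”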
# [10] = target: T3, Dual 3',5'-cyclic-AMP and -GMP phosphodiesterase 11A; assay: Inhibition of human recombinant PDE11A-mediated hydrolysis of cGMP after 30 mins by fluorescence polarization assay
# Outline: as §1, with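 “fluorescein-cAMP.” for “fluorescein-cAMP. Reactions ran 1.5 h at 30 °C, followed by IMAP binding reagent for 30 min at 30 °C.”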
Structure (SMILES),IC50 (MDA-MB-231 [2]) [nM],inhibition [3] [%],IC50 [4] [nM],IC50 [5] [nM],IC50 [6] [nM],IC50 [7] [nM],IC50 [8] [nM],IC50 [9] [nM],IC50 [10] [nM],inhibition at 10 µM (MDA-MB-231 [1]) [%]
CC(C)(C)N1C(=O)[C@H]2Cc3c([nH]c4ccccc34)[C@@H](c3ccc(Cl)c(Cl)c3)N2C1=O,3250,82,1870,,,,,,,99
CC(C)(C)N1C(=O)[C@@H]2Cc3c([nH]c4ccccc34)[C@H](c3ccc(Cl)c(Cl)c3)N2C1=O,1430,80,2310,,,,,,,70
CC(C)(C)N1C(=O)[C@H]2Cc3c([nH]c4ccccc34)[C@@H](c3ccc(Cl)cc3Cl)N2C1=O,2260,80,590,,,,,,,68
CC(C)(C)N1C(=O)[C@H]2Cc3c([nH]c4ccccc34)[C@H](c3ccc(Cl)cc3Cl)N2C1=O,640,73,1480,,,,,,,65
CN1CC(=O)N2[C@H](c3ccc4c(c3)OCO4)c3[nH]c4ccccc4c3C[C@@H]2C1=O,,,,,> 50000,> 50000,,,,
CC(C)(C)N1C(=O)[C@@H]2Cc3c([nH]c4ccccc34)[C@@H](c3ccc(Cl)cc3Cl)N2C1=O,1260,95,70,,,,,,,69

# More lines, main results first:
IC50 (MDA-MB-231 [2]) [nM],inhibition [3] [%],IC50 [4] [nM],IC50 [5] [nM],IC50 [6] [nM],IC50 [7] [nM],IC50 [8] [nM],IC50 [9] [nM],IC50 [10] [nM],Structure (SMILES),inhibition at 10 µM (MDA-MB-231 [1]) [%]
5370,95,7,7,> 50000,> 50000,3600,13000,1500,CCN1C(=O)[C@@H]2Cc3c([nH]c4ccccc34)[C@@H](c3ccc(Cl)cc3Cl)N2C1=O,68
,95,10,10,> 50000,> 50000,34000,2000,310,CCN1C(=O)[C@H]2Cc3c([nH]c4ccccc34)[C@@H](c3ccc(Cl)cc3Cl)N2C1=O,39
,91,2,2,> 50000,> 50000,> 50000,104,11,CCN1CC(=O)N2[C@H](c3ccc(Cl)cc3Cl)c3[nH]c4ccccc4c3C[C@@H]2C1=O,30
7100,82,850,,,,,,,CN1CC(=O)N2[C@@H](c3ccc(Cl)cc3Cl)c3[nH]c4ccccc4c3C[C@H]2C1=O,70
3280,78,4460,,,,,,,CCCCN1CC(=O)N2[C@@H](c3ccc(Cl)cc3Cl)c3[nH]c4ccccc4c3C[C@H]2C1=O,82
1200,69,1110,,,,,,,CCCCN1CC(=O)N2[C@@H](c3ccc(Cl)cc3Cl)c3[nH]c4ccccc4c3C[C@@H]2C1=O,65
3260,90,1200,,,,,,,CN1CC(=O)N2[C@@H](c3ccc(Cl)cc3Cl)c3[nH]c4ccccc4c3C[C@@H]2C1=O,65
